# Experimental data published in PMC6423489 (Heliyon, 2019).
# Read-outs that look alike come from different tables or passages of the source.
# How the values were obtained:
# [1] = test system: Saccharomyces cerevisia; details: ref Mohn, 1973; Bianchi et al., 1994; cited from earlier work
# [2] = test system: human lymphocytes; details: 100 and 200 μg/mL; ref Ündeğer and Başaran (2005); cited from earlier work
# [3] = test system: Escherichia coli; details: ref Mohn, 1973; Bianchi et al., 1994; cited from earlier work
# [4] = test system: human peripheral lymphocytes; experiment: In vitro micronucleus; type: cell-based; details: 72 h incubation
# Outline: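 Whole blood from 3 healthy non-smoking donors (25–30 y) was treated with test compound at 0.5, 1.0 or 2.0 μg/mL in 2% DMSO for 72 h. Controls were distilled water, 2% DMSO and 10 mM EMS. Cytochalasin-B was added at 48 h and smears were Giemsa-stained. NDI was scored from 1000 cells and MN from 1000 binucleated cells per repeat, 3 donors, ANOVA.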
# [5] = test system: human peripheral lymphocytes; details: compared to the control group; ref Gomez-Arroyo et al. (1987); cited from earlier work
# [6] = test system: Salmonella typhimurium; details: ref Mohn, 1973, Bianchi et al., 1994, cited from earlier work
# [7] = 10mM, 3000 binucleated cells counted
structure (smiles),measurement,setting,value
CNC(=O)CSP(=S)(OC)OC [DIM],mutagenicity,[1],mutagenic
same,DNA damage,[2],significantly increased DNA damage
same,mutagenicity,[3],mutagenic
same,MN within binucleat (1),"[4]; 0.5 μg/mL, 3000 binucleated cells counted",27
same,%MN±S.E.,"[4]; 0.5 μg/mL, compared with DMSO",0.90 ± 0.72%
same,NDI±S.E.,"[4]; 0.5 μg/mL, compared with DMSO",1.54 ± 0.20
same,MN within binucleat (1),"[4]; 1.0 μg/mL, 3000 binucleated cells counted",29
same,%MN±S.E.,"[4]; 1.0 μg/mL, compared with DMSO",0.97 ± 0.63%
same,NDI±S.E.,"[4]; 1.0 μg/mL, compared with DMSO",1.54 ± 0.23
same,MN within binucleat (1),"[4]; 2.0 μg/mL, 3000 binucleated cells counted",63
same,%MN±S.E.,"[4]; 2.0 μg/mL, compared with DMSO",2.10 ± 0.13%
same,sister chromatid exchanges,[5],increased sister chromatid exchanges
same,mutagenicity,[6]; strain TA 100,mutagenic
same,mutagenicity,"[6]; strains TA 1535, TA 1537, TA 1538, TA 98 and TA 102",non-mutagenic
"CCOS(C)(=O)=O [EMS, ethyl methanesulfonate, reference compound]",MN within binucleat (1),[4]; [7],107
same,MN within binucleat (2),[4]; [7],16
same,MN within binucleat (3),[4]; [7],10
same,%MN±S.E.,"[4]; 10mM, compared with distilled water",5.63 ± 1.60%
COP(=S)(OC)Oc1ccc([N+](=O)[O-])cc1 [methyl parathion],DNA damage,[2],significantly increased DNA damage
same,sister chromatid exchanges,[5],increased sister chromatid exchanges
